# Experiments:
# [1] = system: Mycobacterium tuberculosis; experiment: Antibacterial activity against Mycobacterium tuberculosis H37Rv ATCC 27294T assessed as amikacin MIC at 1 ug/ml after 7 days by microdilution checkerboard assay; format: functional; conditions: 168 h
# How it was run: (§1)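 Two-dimensional checkerboard in H37Rv at 10^5 CFU/ml in MB7H9/OADC. Partner drug (amikacin, EtBr, isoniazid, ofloxacin or rifampin) two-fold serially diluted across columns 3-11. Test compound two-fold serially diluted down rows 2-6. Plates incubated 7 days at 37 °C, then MTT added overnight. […] Run in triplicate.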
# [2] = system: Mycobacterium tuberculosis; experiment: Antibacterial activity against Mycobacterium tuberculosis H37Rv ATCC 27294T assessed as amikacin MIC at 8 ug/ml after 7 days by microdilution checkerboard assay; format: functional; conditions: 168 h; how it was run: as §1
# [3] = system: Mycobacterium tuberculosis; experiment: Antibacterial activity against Mycobacterium tuberculosis H37Rv ATCC 27294T assessed as isoniazid MIC at 32 ug/ml after 7 days by microdilution checkerboard assay; format: functional; conditions: 168 h; how it was run: as §1
# [4] = system: Mycobacterium tuberculosis; experiment: Antibacterial activity against Mycobacterium tuberculosis H37Rv ATCC 27294T assessed as ethidium bromide MIC at 32 ug/ml after 7 days by microdilution checkerboard assay; format: functional; conditions: 168 h; how it was run: as §1
# [5] = system: Mycobacterium tuberculosis; experiment: Antibacterial activity against Mycobacterium tuberculosis H37Rv ATCC 27294T assessed as amikacin MIC at 16 ug/ml after 7 days by microdilution checkerboard assay; format: functional; conditions: 168 h; how it was run: as §1
# [6] = system: Mycobacterium tuberculosis; experiment: Anti-tubercular activity against Mycobacterium tuberculosis H37Rv ATCC 27294T after 7 days by mircodilution method; format: functional; conditions: 168 h
# How it was run: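 H37Rv grown static in MB7H9 + 10% OADC at 37 °C to OD600 0.8, then diluted to about 10^5 cells/ml. Mixed 1:1 with two-fold serial dilutions in MB7H9/OADC and incubated 7 days at 37 °C. MTT added to final 2.5% and plates incubated overnight. MIC is the lowest concentration with no colour change. Run in triplicate.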
# [7] = system: Mycobacterium tuberculosis; experiment: Antibacterial activity against Mycobacterium tuberculosis H37Rv ATCC 27294T assessed as ethidium bromide MIC at 4 ug/ml after 7 days by microdilution checkerboard assay; format: functional; conditions: 168 h; how it was run: as §1
# [8] = system: Mycobacterium tuberculosis; experiment: Antibacterial activity against Mycobacterium tuberculosis H37Rv ATCC 27294T assessed as isoniazid MIC at 16 ug/ml after 7 days by microdilution checkerboard assay; format: functional; conditions: 168 h; how it was run: as §1
# [9] = system: Mycobacterium tuberculosis; experiment: Antibacterial activity against Mycobacterium tuberculosis H37Rv ATCC 27294T assessed as isoniazid MIC at 1 ug/ml after 7 days by microdilution checkerboard assay; format: functional; conditions: 168 h; how it was run: as §1
# [10] = system: Mycobacterium tuberculosis; experiment: Antibacterial activity against Mycobacterium tuberculosis H37Rv ATCC 27294T assessed as rifampin MIC at 8 ug/ml after 7 days by microdilution checkerboard assay; format: functional; conditions: 168 h
# How it was run: (§2)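 M. tuberculosis H37Rv grown in MB7H9 + 10% OADC at 37 °C to OD600 0.8; plates inoculated at 10^5 CFU/ml. Rifampicin two-fold serially diluted across columns, test compound two-fold diluted down rows (two-dimensional checkerboard). Sealed, 37 °C for seven days, then MTT added and incubated overnight. MIC read as no colour change. Triplicate.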
# [11] = system: Mycobacterium tuberculosis; experiment: Antibacterial activity against Mycobacterium tuberculosis H37Rv ATCC 27294T assessed as amikacin MIC at 2 ug/ml after 7 days by microdilution checkerboard assay; format: functional; conditions: 168 h; how it was run: as §1
# [12] = system: Mycobacterium tuberculosis; experiment: Antibacterial activity against Mycobacterium tuberculosis H37Rv ATCC 27294T assessed as ethidium bromide MIC at 1 ug/ml after 7 days by microdilution checkerboard assay; format: functional; conditions: 168 h; how it was run: as §1
# [13] = system: Mycobacterium tuberculosis; experiment: Antibacterial activity against Mycobacterium tuberculosis H37Rv ATCC 27294T assessed as rifampin MIC at 1 ug/ml after 7 days by microdilution checkerboard assay; format: functional; conditions: 168 h; how it was run: as §2
# [14] = system: Mycobacterium tuberculosis; experiment: Antibacterial activity against Mycobacterium tuberculosis H37Rv ATCC 27294T assessed as ofloxacin MIC at 64 ug/ml after 7 days by microdilution checkerboard assay; format: functional; conditions: 168 h; how it was run: as §1
# [15] = system: Mycobacterium tuberculosis; experiment: Antibacterial activity against Mycobacterium tuberculosis H37Rv ATCC 27294T assessed as rifampin MIC at 64 ug/ml after 7 days by microdilution checkerboard assay; format: functional; conditions: 168 h; how it was run: as §2
# [16] = system: Mycobacterium tuberculosis; experiment: Antibacterial activity against Mycobacterium tuberculosis H37Rv ATCC 27294T assessed as ethidium bromide MIC at 2 ug/ml after 7 days by microdilution checkerboard assay; format: functional; conditions: 168 h; how it was run: as §1
# [17] = system: Mycobacterium tuberculosis; experiment: Antibacterial activity against Mycobacterium tuberculosis H37Rv ATCC 27294T assessed as rifampin MIC at 2 ug/ml after 7 days by microdilution checkerboard assay; format: functional; conditions: 168 h; how it was run: as §2
# [18] = system: Mycobacterium tuberculosis; experiment: Antibacterial activity against Mycobacterium tuberculosis H37Rv ATCC 27294T assessed as isoniazid MIC at 8 ug/ml after 7 days by microdilution checkerboard assay; format: functional; conditions: 168 h; how it was run: as §1
# [19] = system: Mycobacterium tuberculosis; experiment: Antibacterial activity against Mycobacterium tuberculosis H37Rv ATCC 27294T assessed as isoniazid MIC at 4 ug/ml after 7 days by microdilution checkerboard; format: functional; conditions: 168 h; how it was run: as §1
# [20] = system: Mycobacterium tuberculosis; experiment: Antibacterial activity against Mycobacterium tuberculosis H37Rv ATCC 27294T assessed as ofloxacin MIC at 4 ug/ml after 7 days by microdilution checkerboard assay; format: functional; conditions: 168 h; how it was run: as §1
# [21] = system: Mycobacterium tuberculosis; experiment: Antibacterial activity against Mycobacterium tuberculosis H37Rv ATCC 27294T assessed as rifampin MIC at 16 ug/ml after 7 days by microdilution checkerboard assay; format: functional; conditions: 168 h; how it was run: as §2
# [22] = system: Mycobacterium tuberculosis; experiment: Antibacterial activity against Mycobacterium tuberculosis H37Rv ATCC 27294T assessed as amikacin MIC at 64 ug/ml after 7 days by microdilution checkerboard assay; format: functional; conditions: 168 h; how it was run: as §1
# [23] = system: Mycobacterium tuberculosis; experiment: Antibacterial activity against Mycobacterium tuberculosis H37Rv ATCC 27294T assessed as ofloxacin MIC at 2 ug/ml after 7 days by microdilution checkerboard assay; format: functional; conditions: 168 h; how it was run: as §1
# [24] = system: Mycobacterium tuberculosis; experiment: Antibacterial activity against Mycobacterium tuberculosis H37Rv ATCC 27294T assessed as ethidium bromide MIC at 8 ug/ml after 7 days by microdilution checkerboard assay; format: functional; conditions: 168 h; how it was run: as §1
# [25] = system: Mycobacterium tuberculosis; experiment: Antibacterial activity against Mycobacterium tuberculosis H37Rv ATCC 27294T assessed as ethidium bromide MIC at 64 ug/ml after 7 days by microdilution checkerboard assay; format: functional; conditions: 168 h; how it was run: as §1
# [26] = system: Mycobacterium tuberculosis; experiment: Antibacterial activity against Mycobacterium tuberculosis H37Rv ATCC 27294T assessed as ofloxacin MIC at 1 ug/ml after 7 days by microdilution checkerboard assay; format: functional; conditions: 168 h; how it was run: as §1
# [27] = Cytotoxicity against human MDM assessed as cell viability after 3 days by Alamar blue dye-based fluorocytometric analysis relative to control; conditions: 72 h
# [28] = system: Mycolicibacterium smegmatis; experiment: Anti-tubercular activity against Mycobacterium smegmatis MC2 155 ATCC 700084 after 3 days by microdilution method; format: functional; conditions: MC2 155 ATCC 700084, 72 h
# How it was run: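 M. smegmatis mc2155 grown in MB7H9 + 10% OADC at 37 °C with shaking to OD600 0.8. Inoculum set to 0.5 McFarland, diluted 1:100, and mixed 1:1 with two-fold serial dilutions in MB7H9. Plates incubated 3 days at 37 °C with growth and sterility controls. MIC taken as the lowest concentration with no visible growth.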
# [29] = system: Mycobacterium tuberculosis; experiment: Antibacterial activity against Mycobacterium tuberculosis H37Rv ATCC 27294T assessed as rifampin MIC at 4 ug/ml after 7 days by microdilution checkerboard assay; format: functional; conditions: 168 h; how it was run: as §2
# [30] = system: Mycobacterium tuberculosis; experiment: Antibacterial activity against Mycobacterium tuberculosis H37Rv ATCC 27294T assessed as ofloxacin MIC at 8 ug/ml after 7 days by microdilution checkerboard assay; format: functional; conditions: 168 h; how it was run: as §1
# [31] = system: Mycobacterium tuberculosis; experiment: Antibacterial activity against Mycobacterium tuberculosis H37Rv ATCC 27294T assessed as ethidium bromide MIC at 16 ug/ml after 7 days by microdilution checkerboard assay; format: functional; conditions: 168 h; how it was run: as §1
# [32] = system: Mycobacterium tuberculosis; experiment: Antibacterial activity against Mycobacterium tuberculosis H37Rv ATCC 27294T assessed as isoniazid MIC at 64 ug/ml after 7 days by microdilution checkerboard assay; format: functional; conditions: 168 h; how it was run: as §1
# [33] = system: Mycobacterium tuberculosis; experiment: Antibacterial activity against Mycobacterium tuberculosis H37Rv ATCC 27294T assessed as ofloxacin MIC at 32 ug/ml after 7 days by microdilution checkerboard assay; format: functional; conditions: 168 h; how it was run: as §1
# [34] = system: Mycobacterium tuberculosis; experiment: Antibacterial activity against Mycobacterium tuberculosis H37Rv ATCC 27294T assessed as isoniazid MIC at 2 ug/ml after 7 days by microdilution checkerboard assay; format: functional; conditions: 168 h; how it was run: as §1
# [35] = system: Mycobacterium tuberculosis; experiment: Antibacterial activity against Mycobacterium tuberculosis H37Rv ATCC 27294T assessed as rifampin MIC at 32 ug/ml after 7 days by microdilution checkerboard assay; format: functional; conditions: 168 h; how it was run: as §2
# [36] = system: Mycobacterium tuberculosis; experiment: Antibacterial activity against Mycobacterium tuberculosis H37Rv ATCC 27294T assessed as amikacin MIC at 4 ug/ml after 7 days by microdilution checkerboard assay; format: functional; conditions: 168 h; how it was run: as §1
# [37] = system: Mycobacterium tuberculosis; experiment: Antibacterial activity against Mycobacterium tuberculosis H37Rv ATCC 27294T assessed as amikacin MIC at 32 ug/ml after 7 days by microdilution checkerboard assay; format: functional; conditions: 168 h; how it was run: as §1
# [38] = system: Mycobacterium tuberculosis; experiment: Antibacterial activity against Mycobacterium tuberculosis H37Rv ATCC 27294T assessed as ofloxacin MIC at 16 ug/ml after 7 days by microdilution checkerboard assay; format: functional; conditions: 168 h; how it was run: as §1
# [39] = system: Mycobacterium tuberculosis; experiment: Antibacterial activity against Mycobacterium tuberculosis H37Rv ATCC 27294T assessed as ethidium bromide MIC at 256 ug/ml after 7 days by microdilution checkerboard assay; format: functional; conditions: 168 h; how it was run: as §1
# [40] = system: Mycobacterium tuberculosis; experiment: Antibacterial activity against Mycobacterium tuberculosis H37Rv ATCC 27294T assessed as rifampin MIC at 256 ug/ml after 7 days by microdilution checkerboard assay; format: functional; conditions: 168 h; how it was run: as §2
# [41] = system: Mycobacterium tuberculosis; experiment: Antibacterial activity against Mycobacterium tuberculosis H37Rv ATCC 27294T assessed as isoniazid MIC at 256 ug/ml after 7 days by microdilution checkerboard assay; format: functional; conditions: 168 h; how it was run: as §1
# [42] = system: Mycobacterium tuberculosis; experiment: Antibacterial activity against Mycobacterium tuberculosis H37Rv ATCC 27294T assessed as ethidium bromide MIC at 128 ug/ml after 7 days by microdilution checkerboard assay; format: functional; conditions: 168 h; how it was run: as §1
structure (smiles),measurement,setting,value
CCCSc1nnc(COc2ccccc2C2=NOC(c3ccc(Cl)cc3Cl)C2)n1NC(=O)c1ccccc1 (centres undefined),MIC,[1],2 µg/mL
same,MIC,[2],2 µg/mL
same,MIC,[3],0.1 µg/mL
same,MIC,[4],12.5 µg/mL
same,MIC,[5],2 µg/mL
same,MIC,[6],32 µg/mL
same,MIC,[7],12.5 µg/mL
same,MIC,[8],0.1 µg/mL
same,MIC,[9],0.1 µg/mL
same,MIC,[10],0.25 µg/mL
same,MIC,[11],2 µg/mL
same,MIC,[12],12.5 µg/mL
same,MIC,[13],0.5 µg/mL
same,MIC,[14],1 µg/mL
same,MIC,[15],0.0312 µg/mL
same,MIC,[16],12.5 µg/mL
same,MIC,[17],0.25 µg/mL
same,MIC,[18],0.1 µg/mL
same,MIC,[19],0.1 µg/mL
same,MIC,[20],2 µg/mL
same,MIC,[21],0.25 µg/mL
same,MIC,[22],1 µg/mL
same,MIC,[23],2 µg/mL
same,MIC,[24],12.5 µg/mL
same,MIC,[25],6.25 µg/mL
same,MIC,[26],2 µg/mL
same,IC50,[27],14.8 µg/mL
same,MIC,[28],2 µg/mL
same,MIC,[29],0.25 µg/mL
same,MIC,[30],2 µg/mL
same,MIC,[31],12.5 µg/mL
same,MIC,[32],0.05 µg/mL
same,MIC,[33],1 µg/mL
same,MIC,[34],0.1 µg/mL
same,MIC,[35],0.125 µg/mL
same,MIC,[36],2 µg/mL
same,MIC,[37],1 µg/mL
same,MIC,[38],2 µg/mL
COc1ccc(CCN(C)CCCC(C#N)(c2ccc(OC)c(OC)c2)C(C)C)cc1OC (centres undefined),MIC,[39],0.781 µg/mL
same,MIC,[6],128 µg/mL
same,MIC,[20],2 µg/mL
same,MIC,[40],0.125 µg/mL
same,MIC,[28],776 µg/mL
same,MIC,[41],0.0125 µg/mL
same,MIC,[30],2 µg/mL
same,MIC,[33],2 µg/mL
same,MIC,[36],2 µg/mL
same,MIC,[38],2 µg/mL
same,MIC,[42],3.12 µg/mL
